Results from ChEMBL document CHEMBL2331120, “Evidence for the analgesic activity of resveratrol in acute models of nociception in mice” (2013).
Calls of active or inactive are those of the source.

Columns and labels:
Mus musculus [1] = test: Antinociceptive activity in Swiss mouse assessed as inhibition of capsaicin-induced spontaneous nociception at 300 ug/site, administered as intrathecally; format: functional
Method in brief: (§1)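 Mice given intrathecal dose in 5 μL 10 min before intraplantar capsaicin (1.6 μg/paw, 20 μL). Time spent licking the paw recorded for 5 min. Saline-treated controls. Eight animals per group. Percent inhibition averaged across individual experiments.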

Mus musculus [2] = test: Antinociceptive activity in Swiss mouse assessed as inhibition of capsaicin-induced increase of c-Fos expression in L3-L6 spinal segments at 100 mg/kg, po by immunohistochemistry analysis; format: functional, organism-based; parameters: dose 100 mg/kg
Method in brief: (§2)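 Swiss mice, 30 to 35 g, dosed 100 mg/kg po 30 min before ipl capsaicin (1.6 μg in 20 μL per paw). Spinal cord and brain taken 60 min later and fixed in buffered formalin. Sections stained with rabbit anti-c-Fos or anti-COX-2 (1:1000) overnight at room temperature, then biotinylated secondary, ABC and nickel-enhanced DAB. Read-out is positive area per field. Four animals per group.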

Mus musculus [3] = test: Antinociceptive activity in Swiss mouse assessed as inhibition of capsaicin-induced spontaneous nociception at 100 mg/kg, po; format: functional
Method in brief: (§3)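 Swiss mice (30 to 35 g) acclimatized in observation chambers, then dosed orally 30 min before intraplantar capsaicin (1.6 μg in 20 μL, right hindpaw). Time spent licking the injected paw scored over 5 min. Saline controls on the same schedule. n = 8 per group. Percent inhibition taken as the mean of individual experiments.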

Mus musculus [4] = test: Antinociceptive activity in Swiss mouse assessed as inhibition of glutamate-induced increase of c-Fos expression in brain cortex at 100 mg/kg, po by immunohistochemistry analysis; format: functional, organism-based; parameters: dose 100 mg/kg
Method in brief: (§4)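 Swiss mice dosed 100 mg/kg po 30 min before ipl glutamate (10 μmol per paw). Spinal cord and brain excised 60 min later and formalin-fixed. Sections immunostained with rabbit anti-c-Fos (1:1000) overnight at room temperature, then biotinylated secondary, ABC and nickel-enhanced DAB. Positive area per field quantified. Four animals per group.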

Mus musculus [5] = test: Antinociceptive activity in Swiss mouse assessed as inhibition of capsaicin-induced increase of c-Fos expression in brain cortex at 100 mg/kg, po by immunohistochemistry analysis; format: functional, organism-based; parameters: dose 100 mg/kg; method in brief: as §2
Mus musculus [6] = test: Antinociceptive activity in Swiss mouse assessed as inhibition of capsaicin-induced increase of COX2 expression in brain cortex at 100 mg/kg, po by Western blotting; format: functional, organism-based; parameters: dose 100 mg/kg
Method in brief: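 Mice dosed 100 mg/kg po or given saline, then capsaicin 1.6 μg/paw ipl. Cortex homogenized in hypotonic HEPES buffer with protease inhibitors plus Nonidet P-40. 20 μg protein run on 10% SDS-PAGE. Blot probed 12 h with anti-COX-2 (1:250), then HRP secondary. Bands by chemiluminescence and densitometry, normalized to β-actin. Four animals per group.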

Mus musculus [7] = test: Antinociceptive activity in Swiss mouse assessed as inhibition of capsaicin-induced spontaneous nociception at 50 mg/kg, po; format: functional; method in brief: as §3
Mus musculus [8] = test: Antinociceptive activity in Swiss mouse assessed as inhibition of glutamate-induced spontaneous nociception at 200 ug/site, administered as intraplantarly; format: functional
Method in brief: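 Compound co-injected intraplantarly (200 μg/paw) with glutamate (10 μmol/paw, 20 μL) into the right hindpaw of Swiss mice. Licking of the injected paw timed over 15 min. Saline controls. n = 8 per group.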

Mus musculus [9] = test: Antinociceptive activity in Swiss mouse assessed as inhibition of glutamate-induced spontaneous nociception at 100 mg/kg, po; format: functional
Method in brief: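 Oral pretreatment 30 min before intraplantar glutamate (10 μmol/paw, 20 μL) into the right hindpaw. Mice observed individually for 15 min for time spent licking the injected paw. Saline controls. Eight animals per group. Percent inhibition taken as the mean of individual experiments.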

Mus musculus [10] = test: Antinociceptive activity in Swiss mouse assessed as inhibition of glutamate-induced biting behavior at 300 ug/site, administered intrathecally; format: functional
Method in brief: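 Glutamate (30 μg in 5 μL) injected intrathecally into the subdural space at L5–L6, co-injected with compound (300 μg in 5 μL, it). Biting was scored, defined as a head movement toward the flanks or hind limbs ending in snout contact. Saline controls. Eight mice per group.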

Mus musculus [11] = test: Antinociceptive activity in Swiss mouse assessed as inhibition of glutamate-induced spontaneous nociception at 300 ug/site, icv; format: functional, organism-based
Method in brief: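 Dosed icv at 300 μg/site in 5 μL, 10 min before glutamate (10 μmol/paw, ipl). Licking of the injected paw timed for 15 min in Swiss mice, against saline controls. Eight animals per group.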

Mus musculus [12] = test: Antinociceptive activity in Swiss mouse assessed as inhibition of capsaicin-induced increase of COX2 expression in L3-L6 spinal segments and cerebral cortex at 100 mg/kg, po by immunohistochemistry analysis; format: functional, organism-based; parameters: dose 100 mg/kg; method in brief: as §2
Mus musculus [13] = test: Antinociceptive activity in Swiss mouse assessed as inhibition of glutamate-induced increase of COX2 expression in spinal cord and cortex brain section at 100 mg/kg, po
Mus musculus [14] = test: Antinociceptive activity in Swiss mouse assessed as inhibition of capsaicin-induced spontaneous nociception at 300 ug/site, icv; format: functional
Method in brief: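 Intracerebroventricular injection (300 μg/site in 5 μL) 10 min before capsaicin (1.6 μg in 20 μL) into the right hindpaw plantar surface of Swiss mice. Paw-licking time (s) measured over 5 min against saline controls. n = 8. Inhibition calculated as the mean of per-experiment values.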

Mus musculus [15] = test: Antinociceptive activity in Swiss mouse assessed as inhibition of capsaicin-induced biting behavior at 300 ug/site, administered intrathecally; format: functional, organism-based
Method in brief: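 Swiss mice, 30 to 35 g. Given 300 μg/site it, in 5 μL, co-injected with capsaicin (6.4 μg in 5 μL) into the subdural space at L5−L6. Biting is scored as single head movements directed at the flanks or hind limbs that contact the snout. Controls got saline. Eight animals per group.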

Mus musculus [16] = test: Antinociceptive activity in Swiss mouse assessed as inhibition of capsaicin-induced spontaneous nociception at 200 ug/site, administered as intraplantarly; format: functional, organism-based
Method in brief: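 Given 200 μg/paw intraplantar, co-injected with capsaicin (1.6 μg in 20 μL) into the right hindpaw of Swiss mice. Time spent licking the injected paw recorded over 5 min. Saline controls. Eight animals per group.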

Mus musculus [17] = test: Antinociceptive activity in Swiss mouse assessed as inhibition of capsaicin-induced spontaneous nociception at 600 ug/site, administered as intrathecally; format: functional; method in brief: as §1
Mus musculus [18] = test: Antinociceptive activity in Swiss mouse assessed as inhibition of glutamate-induced increase of c-Fos expression in L3-L6 spinal segments at 100 mg/kg, po by immunohistochemistry analysis; format: functional, organism-based; parameters: dose 100 mg/kg; method in brief: as §4
Mus musculus [19] = test: Antinociceptive activity in Swiss mouse assessed as inhibition of glutamate-induced spontaneous nociception at 300 ug/site, administered as intrathecally; format: functional, organism-based
Method in brief: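 Given intrathecally at 300 μg/site in 5 μL, 10 min before ipl glutamate (10 μmol per paw, in 20 μL) in Swiss mice. Paw-licking time recorded over 15 min. Saline controls. Eight animals per group.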

Mus musculus [20] = test: Antinociceptive activity in Swiss mouse assessed as inhibition of capsaicin-induced spontaneous nociception at 150 ug/site, administered as intrathecally; format: functional; method in brief: as §1

In the case of `Oc1ccc(/C=C/c2cc(O)cc(O)c2)cc1` [RESVERATROL], the “inhibition (INH)” value (Mus musculus [1]) is reported as 44%, the inhibition (Mus musculus [2]) is reported as “Active” and the inhibition in vivo at 100 mg/kg (Mus musculus [3]) is reported as 36%. The inhibition (Mus musculus [4]) was “inactive”, the inhibition (Mus musculus [5]) was “inactive” and the inhibition (Mus musculus [6]) was “Active”. For the same compound, the inhibition in vivo at 50 mg/kg (Mus musculus [7]) was 29%, the “inhibition (INH)” value (Mus musculus [8]) was 33% and the inhibition in vivo at 100 mg/kg (Mus musculus [9]) was 39%. The “inhibition (INH)” value (Mus musculus [10]) was 74%, the inhibition (Mus musculus [11]) was “inactive” and the inhibition (Mus musculus [12]) was “Active”. The inhibition (Mus musculus [13]) was “inactive”, the “inhibition (INH)” value (Mus musculus [14]) was 87% and the inhibition (Mus musculus [15]) was “inactive”. The inhibition (Mus musculus [16]) was “inactive”, the “inhibition (INH)” value (Mus musculus [17]) was 36% and the inhibition (Mus musculus [18]) was “inactive”. For the same compound, the inhibition (Mus musculus [19]) was “inactive” and the “inhibition (INH)” value (Mus musculus [20]) was 33%.
